Series [1] is described as follows: melting temperature; fluorescence melt of hairpins on a sequencing array, two-state fit, raised by 9.35 °C to match UV melts. Particulars: sodium 0.088 M. The gist of the method:
(§1)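 Cy3 fluorescence of library hairpins on a sequenced MiSeq flow cell, with annealed Cy3 and quencher oligos, was imaged in 50 mM Na-HEPES pH 8.0, 25 mM NaCl in 2.5 °C steps up to 60 °C. Signals were normalised to pre-quench Cy3 and to control variants. Melting temperature and folding enthalpy came from bootstrapped two-state fits, inverse-variance combined over four replicates. Fitted temperatures were raised by 9.35 °C to match UV melts.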

Series [2] can be described thus: folding enthalpy; higher = less favourable; fluorescence melt of hairpins on a sequencing array, two-state fit. The settings on record: sodium 0.088 M. The gist of the method:
as §1

In the case of GCTGGGCGAAAGCCAGC (((.(((....)))))), the Tm in series [1] turned out to be 68.5 °C. In series [2], the folding enthalpy is -22.4 kcal/mol.
For GATCATCCGAATGATC ((((((....)))))) the same measures were 47.2 °C and -30.3 kcal/mol.
GGAGCCGAAAGGCTGTCC ((((((....)))..))): the Tm in series [1] turned out to be 41 °C. Also, the folding enthalpy in series [2] was -8.93 kcal/mol.
For GGTATCGAAAGATACACC ((((((....)))..))) the same measures were 42.9 °C and -11.8 kcal/mol.
As for GTTTGCGAAAGCACAAAC ((((((....)))..))), the Tm in series [1] came to 31.6 °C. Further, the folding enthalpy in series [2] is -12.3 kcal/mol.
On to GATCCTAACCAGGATC ((((((....)))))), for which the Tm in series [1] turned out to be 52 °C. In series [2], the folding enthalpy was -32.3 kcal/mol.
On to CGTACGGAAACGTAAACG ((((((....)))..))), for which, in series [1], the Tm was determined as 37.2 °C. Besides, the folding enthalpy in series [2] was -17.3 kcal/mol.
For GATGTGGGAAACCGCATC ((((.((....)).)))) the same measures were 51.9 °C and -46.4 kcal/mol.
For GTGGAGGCGAAAGCCCAC (((..(((....)))))) the same measures were 52.9 °C and -17.1 kcal/mol.
For the sequence CGAACCGGAAACGGGTCG (((.(((....))).))), the Tm in series [1] worked out at 58.3 °C. In addition, the folding enthalpy in series [2] was -33.9 kcal/mol.
For GGACCGGCGAAAGCCTCC (((..(((....)))))) the same measures were 27.5 °C and -10.2 kcal/mol.
With GATCGGGCCACCGATC ((((((....)))))), in series [1], the Tm was 67.5 °C. For the same sequence, the folding enthalpy in series [2] is -39.5 kcal/mol.
Consider GATCCTTACAAGGATC ((((((....)))))), for which the Tm in series [1] was determined as 54.2 °C. Besides, the folding enthalpy in series [2] was -38.1 kcal/mol.
For GAGATCGCGAAAGCGCTC (((..(((....)))))) the same measures were 33.6 °C and -8.57 kcal/mol.
Turning to GCTGAGAAATCAGC (((((....))))), in series [1], the Tm amounted to 53.2 °C. The folding enthalpy in series [2] was -28.4 kcal/mol.
Regarding GATCCTTAGGAGGATC ((((((....)))))), the Tm in series [1] amounted to 51 °C. Besides, the folding enthalpy in series [2] was -39.2 kcal/mol.
For GTGTACCGAAAGGTCAC (((.(((....)))))) the same measures were 53 °C and -30.5 kcal/mol.
For GGTGCAGGAAACTGTACC (((.(((....))).))) the same measures were 52.6 °C and -45.4 kcal/mol.
For GGCGACGGAAACGTTGCC (((.(((....))).))) the same measures were 65 °C and -48.8 kcal/mol.
GAATACGGAAACGTATCC (.(((((....))))).): in series [1], the Tm turned out to be 35.1 °C. For the same sequence, in series [2], the folding enthalpy is -15.8 kcal/mol.
For GTACGTGGAAACATGTAC ((((.((....)).)))) the same measures were 47.5 °C and -34.1 kcal/mol.
GCGAGTCTTCGC ((((....)))): the Tm in series [1] came to 57.2 °C. In addition, in series [2], the folding enthalpy was -26.2 kcal/mol.
For GGCGGTGGAAACACTGCC (((.(((....))).))) the same measures were 61.6 °C and -47.3 kcal/mol.
For CGCAAGAAATTGCG (((((....))))) the same measures were 53.3 °C and -29.6 kcal/mol.
As for GTCTGTGAAAACAGAC ((((((....)))))), in series [1], the Tm stood at 57.8 °C. Moreover, the folding enthalpy in series [2] is -36.1 kcal/mol.
In the case of GATTCCGGAAACGGAACC (.(((((....))))).), the Tm in series [1] was determined as 40.1 °C. The folding enthalpy in series [2] was -13.6 kcal/mol.
With GGATGCGAAAGCATTTCC ((((((....)))..))), in series [1], the Tm came out at 38.8 °C. Besides, the folding enthalpy in series [2] was -11.1 kcal/mol.
Turning to GCTTGCGGAAACACAAGC (((((.(....).))))), the Tm in series [1] is 46.8 °C. In series [2], the folding enthalpy is -23.6 kcal/mol.
For GTGAAACGAAAGTTACAC (((.(((....))).))) the same measures were 46.2 °C and -29.7 kcal/mol.
For GCCTTACGAAAGTACGGC (((.(((....))).))) the same measures were 52.2 °C and -46.5 kcal/mol.
GCCCTTGAAAAAGGGC ((((((....)))))): in series [1], the Tm was determined as 68 °C. Further, the folding enthalpy in series [2] was -36 kcal/mol.
Take GCTTACGAAAGTAATAGC ((((((....)))..))): the Tm in series [1] was determined as 38.6 °C. For the same sequence, in series [2], the folding enthalpy was -17.8 kcal/mol.
For CGTCCCGGAAACGGAACG (((.(((....))).))) the same measures were 47.5 °C and -26.3 kcal/mol.
GCACAATCGAAAGATTGC (((..(((....)))))): the Tm in series [1] is 34.5 °C. For the same sequence, in series [2], the folding enthalpy was -10.3 kcal/mol.
For CGACCGGAAACGGAATCG ((((((....)))..))) the same measures were 35.7 °C and -14.3 kcal/mol.
For GCCTACGCGAAAGCGGGC (((..(((....)))))), the Tm in series [1] is 62.1 °C. For the same sequence, the folding enthalpy in series [2] was -14.8 kcal/mol.
For GAATTACGAAAGTATTC (((.(((....)))))) the same measures were 31.1 °C and -13.5 kcal/mol.

The values above are taken from the array DNA melting data of Ke et al. (doi:10.1101/2024.01.08.574731).
